Source: ChEMBL document CHEMBL1150326 (Bioorg Med Chem, 2008)
pIC50: −log10 of the molar value. Activity calls are given as the source filed them. No cut-off for these calls is given here.

Legend:
CCRF-CEM [1] = experiment: Cytotoxicity against taxol-resistant human CCRF-CEM cells after 72 hrs by XTT assay; assay type: functional, cell-based
In short: (§1)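 Leukaemic CCRF-CEM cells and their taxol- and vinblastine-resistant sublines exposed for 72 h. XTT assay read at 450 and 630 nm after 6 h with phenazine methosulfate-XTT at 37 °C. IC50 obtained by the median-effect principle from six or seven concentrations, in duplicate or triplicate.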

CCRF-CEM [2] = experiment: Cytotoxicity against vinblastine-resistant human CCRF-CEM cells after 72 hrs by XTT assay; assay type: functional, cell-based; in short: as §1
CCRF-CEM [3] = experiment: Selectivity ratio of IC50 for vinblastine-resistant human CCRF-CEM cells to IC50 for human CCRF-CEM cells; assay type: functional
In short: (§2)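 Fold resistance: IC50 in the taxol- or vinblastine-resistant CCRF-CEM subline divided by the IC50 in parent CCRF-CEM.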

CCRF-CEM [4] = experiment: Selectivity ratio of IC50 for taxol-resistant human CCRF-CEM cells to IC50 for human CCRF-CEM cells; assay type: functional; in short: as §2
MX1 [5] = experiment: Cytotoxicity against human MX1 cells after 72 hrs by SRB assay; assay type: functional, cell-based; settings: MX1, 72 h
In short: (§3)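 Solid tumour cells (breast MX-1, colon HCT116) exposed for 72 h. Growth measured by SRB assay. IC50 obtained by median-effect plot from six or seven concentrations, in duplicate or triplicate.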

CCRF-CEM [6] = experiment: Cytotoxicity against human CCRF-CEM cells after 72 hrs by XTT assay; assay type: functional, cell-based; in short: as §1
HCT-116 = experiment: Cytotoxicity against human HCT116 cells after 72 hrs by SRB assay; assay type: functional, cell-based; settings: HCT-116, 72 h; in short: as §3
MX1 [7] = experiment: Antitumor activity in human MX1 cells xenografted mouse assessed as complete tumor remission at 50 mg/kg, iv administered in Q2D x 8 schedule; assay type: functional, organism-based; parameters: dose 50 mg/kg
MX1 [8] = experiment: Antitumor activity in human MX1 cells xenografted mouse assessed as complete tumor suppression at 50 mg/kg, iv administered in Q2D x 8 schedule; assay type: functional, organism-based; parameters: dose 50 mg/kg
[9] = Chemical stability assessed as half life at 1 mg in DMSO/Tween 80/normal saline solution; assay type: physicochemical
In short: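 1 mg of compound held in i.v. vehicle (DMSO/Tween 80/normal saline, 0.5:0.4:1.6 v/v/v). Degradation followed by silica TLC (CHCl3/MeOH 10:1) and confirmed by reversed-phase HPLC.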

Mus musculus [10] = experiment: Toxicity against human MX1 cells xenografted mouse assessed as body weight loss at 50 mg/kg, iv administered in Q2D x 8 schedule; assay type: organism-based; parameters: dose 50 mg/kg, route intravenous; settings: in vivo
In short: (§4)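 Nude nu/nu male mice (8 weeks or older, 22 g or more) carrying xenografts, given i.v. tail-vein injections in DMSO/Tween 80/saline vehicle, n = 3. Host toxicity taken as body weight change from the initial pretreatment weight, tracked through and after dosing.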

Mus musculus [11] = experiment: Toxicity against human MX1 cells xenografted mouse assessed as body weight loss at 75 mg/kg, iv administered in Q2D x 8 schedule; assay type: organism-based; parameters: dose 75 mg/kg, route intravenous; settings: in vivo
MX1 [12] = experiment: Antitumor activity in human MX1 cells xenografted mouse assessed as complete tumor remission at 75 mg/kg, iv administered in Q2D x 8 schedule; assay type: functional, organism-based; parameters: dose 75 mg/kg
NCI-H1299 = experiment: Induction of DNA interstrand cross linking in 20 Gy irradiated human H1299 cells at 200 uM after 1 hr by comet assay; assay type: functional
In short: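 H1299 cells (2 × 10^5) plated and grown for 32 h at 37 °C in 5% CO2, then drug-treated for 1 h. Cells given 20 Gy irradiation and embedded in 1.2% low-melting agarose for a modified comet assay under subdued light. Tail moment scored in 100 cells. Cross-linking % = [1 − (TMdi−TMcu)/(TMci−TMcu)] × 100. Three experiments, mean ± SD.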

Mus musculus [13] = experiment: Toxicity against human MX1 cells xenografted mouse assessed as body weight loss at 30 mg/kg, iv administered in Q2D x 5 schedule; assay type: organism-based; parameters: dose 30 mg/kg, route intravenous; settings: in vivo; in short: as §4
MX1 [14] = experiment: Antitumor activity in human MX1 cells xenografted mouse assessed as complete tumor remission at 30 mg/kg, iv administered in Q2D x 5 schedule; assay type: functional, organism-based; parameters: dose 30 mg/kg
[15] = Stability in mouse assessed as half life; assay type: ADME, organism-based; settings: in vivo

Cc1ccc(NC(=O)Nc2ccc(N(CCCl)CCCl)cc2)cc1Nc1c2ccccc2nc2c(C)cccc12
pIC50 (CCRF-CEM [1]): 7.64 | pIC50 (CCRF-CEM [2]): 7.61 | Ratio IC50 (CCRF-CEM [3]): 2.15 | Ratio IC50 (CCRF-CEM [4]): 2.02 | pIC50 (MX1 [5]): 6.23 | pIC50 (CCRF-CEM [6]): 7.94 | pIC50 (HCT-116): 6.80

CC[C@]1(O)C[C@@H]2CN(CCc3c([nH]c4ccccc34)[C@@](C(=O)OC)(c3cc4c(cc3OC)N(C)[C@H]3[C@@](O)(C(=O)OC)[C@H](OC(C)=O)[C@]5(CC)C=CCN6CC[C@]43[C@@H]65)C2)C1 [VINBLASTINE]
pIC50 (MX1 [5]): 8.54 | pIC50 (HCT-116): 8.74

COc1cc(NC(=O)Nc2ccc(N(CCCl)CCCl)cc2)cc(Nc2c3ccccc3nc3c(C(=O)NCCN(C)C)cccc23)c1
pIC50 (CCRF-CEM [1]): 7.52 | pIC50 (CCRF-CEM [2]): 6.02 | Ratio IC50 (CCRF-CEM [3]): 72 | Ratio IC50 (CCRF-CEM [4]): 2.29 | pIC50 (MX1 [5]): 6.20 | pIC50 (CCRF-CEM [6]): 7.88 | pIC50 (HCT-116): 6.96

O=C(Nc1ccc(N(CCCl)CCCl)cc1)Nc1cc(CO)cc(Nc2c3ccccc3nc3ccccc23)c1
pIC50 (CCRF-CEM [1]): 4.76 | Ratio IC50 (CCRF-CEM [4]): 304 | pIC50 (MX1 [5]): 6.43 | Activity (MX1 [7]): inactive | pIC50 (HCT-116): 6.67 | Activity (MX1 [8]): Active | half-life [9]: 55 days | Activity (Mus musculus [10]): 10%

Cc1ccc(Nc2c3ccccc3nc3ccccc23)cc1NC(=O)Nc1ccc(N(CCCl)CCCl)cc1
pIC50 (CCRF-CEM [1]): 7.46 | pIC50 (CCRF-CEM [2]): 7.48 | Ratio IC50 (CCRF-CEM [3]): 2 | Ratio IC50 (CCRF-CEM [4]): 2.08 | pIC50 (MX1 [5]): 6.23 | pIC50 (CCRF-CEM [6]): 7.78 | pIC50 (HCT-116): 6.58

COc1ccc(Nc2c3ccccc3nc3c(C)cccc23)cc1NC(=O)Nc1ccc(N(CCCl)CCCl)cc1
pIC50 (CCRF-CEM [1]): 7.94 | pIC50 (CCRF-CEM [2]): 7.61 | Ratio IC50 (CCRF-CEM [3]): 2.76 | Ratio IC50 (CCRF-CEM [4]): 1.25 | pIC50 (MX1 [5]): 6.43 | pIC50 (CCRF-CEM [6]): 8.04 | pIC50 (HCT-116): 7.13

Cc1cc(NC(=O)Nc2ccc(N(CCCl)CCCl)cc2)cc(Nc2c3ccccc3nc3ccccc23)c1
pIC50 (CCRF-CEM [1]): 6.42 | pIC50 (CCRF-CEM [2]): 6.23 | Ratio IC50 (CCRF-CEM [3]): 4.2 | Ratio IC50 (CCRF-CEM [4]): 2.72 | pIC50 (MX1 [5]): 6.28 | Activity (Mus musculus [11]): 10% | Activity (MX1 [12]): Active | pIC50 (CCRF-CEM [6]): 6.85 | pIC50 (HCT-116): 6.09

COc1cc(NC(=O)Nc2ccc(N(CCCl)CCCl)cc2)cc(Nc2c3ccccc3nc3ccccc23)c1
pIC50 (CCRF-CEM [1]): 7.30 | pIC50 (CCRF-CEM [2]): 7.26 | Ratio IC50 (CCRF-CEM [3]): 1.46 | Ratio IC50 (CCRF-CEM [4]): 1.34 | pIC50 (MX1 [5]): 5.96 | pIC50 (CCRF-CEM [6]): 7.43 | pIC50 (HCT-116): 6.30

CC(=O)O[C@H]1C(=O)[C@@]2(C)[C@H]([C@H](OC(=O)c3ccccc3)[C@]3(O)C[C@H](OC(=O)[C@H](O)[C@@H](NC(=O)c4ccccc4)c4ccccc4)C(C)=C1C3(C)C)[C@]1(OC(C)=O)CO[C@@H]1C[C@@H]2O [PACLITAXEL]
pIC50 (CCRF-CEM [2]): 5.90 | Ratio IC50 (CCRF-CEM [3]): 980 | Ratio IC50 (CCRF-CEM [4]): 330 | pIC50 (MX1 [5]): 7.46 | pIC50 (CCRF-CEM [6]): 8.89 | pIC50 (HCT-116): 8.89

Cc1ccc(NC(=O)Nc2ccc(N(CCCl)CCCl)cc2)cc1Nc1c2cccc(C)c2nc2c(C(=O)NCCN(C)C)cccc12
pIC50 (CCRF-CEM [1]): 6.76 | pIC50 (CCRF-CEM [2]): 6.52 | Ratio IC50 (CCRF-CEM [3]): 25.4 | Ratio IC50 (CCRF-CEM [4]): 14.7 | pIC50 (MX1 [5]): 7.22 | pIC50 (CCRF-CEM [6]): 7.92 | pIC50 (HCT-116): 7.22

N[C@@H](Cc1ccc(N(CCCl)CCCl)cc1)C(=O)O [MELPHALAN]
Activity (NCI-H1299): 47.3%

COc1ccc(NC(=O)Nc2ccc(N(CCCl)CCCl)cc2)cc1Nc1c2ccccc2nc2ccccc12
pIC50 (CCRF-CEM [1]): 7.23 | pIC50 (CCRF-CEM [2]): 7.26 | Ratio IC50 (CCRF-CEM [3]): 1.24 | Ratio IC50 (CCRF-CEM [4]): 1.33 | pIC50 (MX1 [5]): 6.23 | pIC50 (CCRF-CEM [6]): 7.35 | pIC50 (HCT-116): 6.73

Cc1cccc2c(Nc3cc(CO)cc(NC(=O)Nc4ccc(N(CCCl)CCCl)cc4)c3)c3ccccc3nc12
pIC50 (CCRF-CEM [1]): 6.41 | pIC50 (CCRF-CEM [2]): 5.75 | Activity (Mus musculus [13]): 10% | Ratio IC50 (CCRF-CEM [3]): 57.5 | Ratio IC50 (CCRF-CEM [4]): 12.7 | pIC50 (MX1 [5]): 6.90 | pIC50 (CCRF-CEM [6]): 7.51 | pIC50 (HCT-116): 6.58 | Activity (MX1 [14]): Active | half-life [9]: 59 days

O=C(Nc1ccc(N(CCCl)CCCl)cc1)Nc1c2ccccc2nc2ccccc12
pIC50 (CCRF-CEM [1]): 6.41 | pIC50 (CCRF-CEM [2]): 6.42 | Ratio IC50 (CCRF-CEM [3]): 1.65 | Ratio IC50 (CCRF-CEM [4]): 1.68 | pIC50 (MX1 [5]): 6.09 | pIC50 (CCRF-CEM [6]): 6.64 | pIC50 (HCT-116): 6.05

OCc1cc(Nc2c3ccccc3nc3ccccc23)cc(OCCN(CCCl)CCCl)c1
pIC50 (CCRF-CEM [1]): 8.49 | pIC50 (CCRF-CEM [2]): 7.89 | Ratio IC50 (CCRF-CEM [3]): 3.84 | half-life [15]: < 0.0174 days | Ratio IC50 (CCRF-CEM [4]): 0.96 | pIC50 (CCRF-CEM [6]): 8.48 | pIC50 (HCT-116): 8.19

COc1ccc(NC(=O)Nc2ccc(N(CCCl)CCCl)cc2)cc1Nc1c2ccccc2nc2c(C)cccc12
pIC50 (CCRF-CEM [1]): 7.24 | pIC50 (CCRF-CEM [2]): 7.51 | Ratio IC50 (CCRF-CEM [3]): 1.3 | Ratio IC50 (CCRF-CEM [4]): 1.93 | pIC50 (MX1 [5]): 5.74 | pIC50 (CCRF-CEM [6]): 7.53 | pIC50 (HCT-116): 6.24

COc1ccc(Nc2c3ccccc3nc3ccccc23)cc1NC(=O)Nc1ccc(N(CCCl)CCCl)cc1
pIC50 (CCRF-CEM [1]): 7.47 | pIC50 (CCRF-CEM [2]): 7.26 | Ratio IC50 (CCRF-CEM [3]): 7.13 | Ratio IC50 (CCRF-CEM [4]): 4.39 | pIC50 (MX1 [5]): 5.92 | pIC50 (CCRF-CEM [6]): 8.11 | pIC50 (HCT-116): 6.59

COc1cc(NC(=O)Nc2ccc(N(CCCl)CCCl)cc2)cc(Nc2c3ccccc3nc3c(C)cccc23)c1
pIC50 (CCRF-CEM [1]): 7.30 | pIC50 (CCRF-CEM [2]): 7.36 | Ratio IC50 (CCRF-CEM [3]): 1.46 | Ratio IC50 (CCRF-CEM [4]): 1.68 | pIC50 (MX1 [5]): 6.06 | pIC50 (CCRF-CEM [6]): 7.53 | pIC50 (HCT-116): 6.62
